Results pooled from the literature.
Each line is one published result; the experiments were not run side by side.
Target: Mitogen-activated protein kinase kinase kinase 10 (MAP3K10, Homo sapiens, UniProt Q02779)

SMILES	read-out	action	technique	tested at	quantity	value
O=c1[nH]c2ccccc2n1C1CCN(Cc2ccc(-c3[nH]c4cc5ncnc5cc4nc3-c3ccccc3)cc2)CC1	cell-free assay	–	–	0.5 µM	remaining signal	102%
Nc1ncc(-c2nc(N3CCOCC3)nc(N3CCOCC3)n2)c(C(F)F)n1	binding	–	competition with immobilised ligand	10 µM	remaining binding	53%
Cn1cc(-c2cc(F)cc(N3CCn4c(cc5c4CCCC5)C3=O)c2CO)cc(Nc2ccc(N3CCN(C4COC4)CC3)cn2)c1=O	enzyme activity	inhibitor	–	0.1 µM	inhibition	-7%
COc1ncccc1-c1cnn2ccc(N3CCN(C(=O)OC(C)C)CC3)nc12	binding	–	competition with immobilised ligand	1 µM	remaining binding	96%
Cn1cc(-c2cccc(N3CCc4c(sc5c4CC(C)(C)C5)C3=O)c2CO)cc(Nc2ccncn2)c1=O	enzyme activity	inhibitor	–	1 µM	inhibition	-5%
Cn1cncc1[C@@](O)(COc1ccc(C#N)cc1-c1ccc(OC(F)(F)F)cc1)c1ccc(C#N)cc1	cell-free assay	–	competition with immobilised ligand	1 µM	remaining binding	98%
CC(C)(C)c1cc(C=C(C#N)C#N)cc(Br)c1O	enzyme activity	inhibitor	–	0.5 µM	remaining activity	100%
N#CC1(c2ccccn2)CCN(Cc2cc(C(=O)O)c(=O)n3ccccc23)CC1	cell-free assay	–	competition with immobilised ligand	1 µM	remaining binding	97%
Cc1nn(C)cc1-c1nc2c(N3CCN(Cc4ccc(Cl)cc4)CC3)c(Cl)cnc2[nH]1	binding	–	competition with immobilised ligand	1 µM	remaining binding	5.4%
